Laboratory results as given in ChEMBL document CHEMBL1138494, “Human glucagon receptor antagonists with thiazole cores. A novel series with superior pharmacokinetic properties” (J Med Chem, 2009).
The source made the active and inactive calls. No cut-off for these calls is given here.

Experiments:
[1] = molecular target: T1, Gastric inhibitory polypeptide receptor (Homo sapiens, UniProt P48546); assay: Displacement of [125I]porcine GIP from human recombinant GIPR receptor expressed in BHK cells by scintillation proximity assay; format: cell-based
T1 sequence (P48546 whole entry): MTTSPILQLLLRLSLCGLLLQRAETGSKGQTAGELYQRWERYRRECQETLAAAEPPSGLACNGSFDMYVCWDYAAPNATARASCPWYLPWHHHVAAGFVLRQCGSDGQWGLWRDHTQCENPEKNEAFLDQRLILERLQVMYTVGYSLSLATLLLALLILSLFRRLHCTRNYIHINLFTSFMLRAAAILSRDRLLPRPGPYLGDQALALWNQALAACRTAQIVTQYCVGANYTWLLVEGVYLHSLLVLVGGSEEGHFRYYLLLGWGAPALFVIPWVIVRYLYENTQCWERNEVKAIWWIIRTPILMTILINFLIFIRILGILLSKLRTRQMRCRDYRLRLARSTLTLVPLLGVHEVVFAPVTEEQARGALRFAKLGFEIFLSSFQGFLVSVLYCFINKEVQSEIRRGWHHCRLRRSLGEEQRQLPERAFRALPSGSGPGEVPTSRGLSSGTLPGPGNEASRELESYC

[2] = Clearance in fasted Sprague-Dawley rat at 1.60 mg/kg, iv and 3.25 mg/kg, po by HTLC-MS/MS analysis; format: ADME, organism-based; details: in vivo, 1.6 mg/kg
In short: (§1)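 Rats were dosed intravenously and perorally in separate arms, and plasma concentration-time profiles were obtained. Half-life was taken from the iv arm. Clearance, oral bioavailability, Cmax and Tmax were derived from the profiles.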

[3] = Cmax in fasted Sprague-Dawley rat at 1.60 mg/kg, iv and 3.25 mg/kg, po by HTLC-MS/MS analysis; format: ADME, organism-based; details: in vivo; in short: as §1
[4] = Tmax in fasted Beagle dog at 0.25 mg/kg, iv and 0.5 mg/kg, po; format: ADME, organism-based, Canis lupus familiaris; details: in vivo
In short: (§2)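 Plasma concentration–time profiles were recorded after separate intravenous and peroral dosing at the per-compound doses listed. T_max is reported in min alongside C_max (ng/mL), intravenous half-life and clearance ((mL/min)/kg).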

[5] = Oral bioavailability in fasted Beagle dog at 0.5 mg/kg; format: ADME, organism-based, Canis lupus familiaris; details: in vivo
In short: (§3)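 Separate intravenous and peroral dosing arms per compound, with plasma concentration followed against time. Oral bioavailability (F_po) is reported per compound together with the intravenous half-life and clearance. The dose used for each arm is listed per compound.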

[6] = system: Hepatocyte; assay: Inhibition of glucagon-stimulated glucose production in rat primary hepatocytes; format: functional, cell-based
[7] = Binding affinity to glucagon receptor in rabbit liver membrane by membrane filter assay; format: cell membranes, Oryctolagus cuniculus
[8] = Half life in fasted Beagle dog at 0.25 mg/kg, iv; format: ADME, organism-based, Canis lupus familiaris; design: dose 0.25 mg/kg, route intravenous; details: in vivo
In short: (§4)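 Dogs were dosed at 0.25 mg/kg iv and 0.5 mg/kg po, and plasma concentration was followed over time. Half-life came from the iv arm; clearance, Cmax and Tmax were also derived.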

[9] = Half life in fasted Sprague-Dawley rat plasma at 1.60 mg/kg, iv by HTLC-MS/MS analysis; format: ADME, organism-based; design: dose 1.6 mg/kg, route intravenous; details: 1.6 mg/kg; in short: as §1
[10] = Oral bioavailability in fasted Sprague-Dawley rat at 3.25 mg/kg by HTLC-MS/MS analysis; format: ADME, organism-based; details: in vivo; in short: as §3
[11] = Tmax in fasted Sprague-Dawley rat at 1.60 mg/kg, iv and 3.25 mg/kg, po by HTLC-MS/MS analysis; format: ADME, organism-based; details: in vivo; in short: as §2
[12] = system: Hepatocyte; assay: Inhibition of glucagon-stimulated glucose production in human primary hepatocytes preincubated for 10 mins before glucagon addition by NADH-linked hexokinase assay; format: functional, cell-based
In short: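 Cultured primary human hepatocytes were preincubated with compound for 10 min, then glycogenolysis was induced with 5 nM glucagon for 60 min. Glucose in the medium was measured against basal glycogenolysis. Albumin was present in the assay medium. IC50 was calculated from four experiments, mean ± SEM.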

[13] = molecular target: T2, Glucagon receptor (Homo sapiens, UniProt P47871); assay: Binding affinity to human recombinant glucagon receptor expressed in BHK cells by membrane filter assay; format: cell-based
[14] = Clearance in fasted Beagle dog at 0.25 mg/kg, iv and 0.5 mg/kg, po; format: ADME, organism-based, Canis lupus familiaris; details: in vivo; in short: as §4
[15] = Cmax in fasted Beagle dog at 0.25 mg/kg, iv and 0.5 mg/kg, po; format: ADME, organism-based, Canis lupus familiaris; details: in vivo; in short: as §4
[16] = molecular target: T1, Gastric inhibitory polypeptide receptor; assay: Binding affinity to human recombinant GIPR expressed in BHK cells by membrane filter assay; format: cell-based
[17] = organism: Homo sapiens; assay: Selectivity ratio of IC50 for human recombinant glucagon receptor to IC50 for human recombinant GIPR
In short: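 Competition binding of compounds to recombinant human glucagon and GIP receptors on BHK cell membranes, run in parallel as a scintillation proximity assay and, for selected compounds, as a membrane filtration assay.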

[18] = Binding affinity to glucagon receptor in pig liver membrane by membrane filter assay; format: cell membranes, Sus scrofa
[19] = Binding affinity to glucagon receptor in dog liver membrane by membrane filter assay; format: cell membranes, Canis lupus familiaris
[20] = molecular target: Glucagon receptor (Rattus norvegicus, UniProt P30082); assay: Binding affinity to glucagon receptor in rat liver membrane by membrane filter assay; format: cell membranes
[21] = molecular target: Glucagon receptor (Mus musculus, UniProt Q61606); assay: Binding affinity to glucagon receptor in mouse liver membrane by membrane filter assay; format: cell membranes
[22] = Binding affinity to glucagon receptor in monkey liver membrane by membrane filter assay; format: cell membranes, Macaca mulatta
[23] = organism: Homo sapiens; assay: Selectivity for human recombinant glucagon receptor over human GLP1R
[24] = molecular target: T2, Glucagon receptor; assay: Displacement of [125I]porcine glucagon from human recombinant glucagon receptor expressed in BHK cells by scintillation proximity assay; format: cell-based
[25] = Cmax in fasted Sprague-Dawley rat at 1.62 mg/kg, iv and 3.25 mg/kg, po by HTLC-MS/MS analysis; format: ADME, organism-based; details: in vivo; in short: as §1
[26] = Clearance in fasted Sprague-Dawley rat at 1.62 mg/kg, iv and 3.25 mg/kg, po by HTLC-MS/MS analysis; format: ADME, organism-based; details: in vivo; in short: as §1
[27] = Tmax in fasted Sprague-Dawley rat at 1.62 mg/kg, iv and 3.25 mg/kg, po by HTLC-MS/MS analysis; format: ADME, organism-based; details: in vivo; in short: as §2
[28] = Half life in fasted Sprague-Dawley rat plasma at 1.62 mg/kg, iv by HTLC-MS/MS analysis; format: ADME, organism-based; design: dose 1.62 mg/kg, route intravenous; in short: as §1
[29] = Clearance in fasted Sprague-Dawley rat at 1.59 mg/kg, iv and 3.20 mg/kg, po by HTLC-MS/MS analysis; format: ADME, organism-based; details: in vivo; in short: as §1
[30] = Oral bioavailability in fasted Sprague-Dawley rat at 3.20 mg/kg by HTLC-MS/MS analysis; format: ADME, organism-based; details: in vivo, 3.2 mg/kg; in short: as §3
[31] = Half life in fasted Sprague-Dawley rat plasma at 1.59 mg/kg, iv by HTLC-MS/MS analysis; format: ADME, organism-based; design: dose 1.59 mg/kg, route intravenous; in short: as §1
[32] = Tmax in fasted Sprague-Dawley rat at 1.59 mg/kg, iv and 3.20 mg/kg, po by HTLC-MS/MS analysis; format: ADME, organism-based; details: in vivo, 3.2 mg/kg; in short: as §2
[33] = Cmax in fasted Sprague-Dawley rat at 1.59 mg/kg, iv and 3.20 mg/kg, po by HTLC-MS/MS analysis; format: ADME, organism-based; details: in vivo, 3.2 mg/kg; in short: as §1

T2 sequence (P47871 whole entry): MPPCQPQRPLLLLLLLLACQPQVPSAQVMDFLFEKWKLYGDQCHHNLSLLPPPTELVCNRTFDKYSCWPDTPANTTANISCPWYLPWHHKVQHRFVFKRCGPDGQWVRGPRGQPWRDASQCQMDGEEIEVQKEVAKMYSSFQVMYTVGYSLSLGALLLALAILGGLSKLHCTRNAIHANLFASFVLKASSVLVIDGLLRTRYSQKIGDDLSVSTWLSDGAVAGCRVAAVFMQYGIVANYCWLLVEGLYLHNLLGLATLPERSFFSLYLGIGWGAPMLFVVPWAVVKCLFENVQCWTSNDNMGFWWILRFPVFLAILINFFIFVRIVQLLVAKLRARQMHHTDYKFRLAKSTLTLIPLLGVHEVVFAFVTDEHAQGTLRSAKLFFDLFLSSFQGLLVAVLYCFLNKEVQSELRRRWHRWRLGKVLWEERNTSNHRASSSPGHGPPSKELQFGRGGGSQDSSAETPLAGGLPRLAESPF
Sequence of Glucagon receptor (Mus musculus, UniProt Q61606) (Q61606 whole entry): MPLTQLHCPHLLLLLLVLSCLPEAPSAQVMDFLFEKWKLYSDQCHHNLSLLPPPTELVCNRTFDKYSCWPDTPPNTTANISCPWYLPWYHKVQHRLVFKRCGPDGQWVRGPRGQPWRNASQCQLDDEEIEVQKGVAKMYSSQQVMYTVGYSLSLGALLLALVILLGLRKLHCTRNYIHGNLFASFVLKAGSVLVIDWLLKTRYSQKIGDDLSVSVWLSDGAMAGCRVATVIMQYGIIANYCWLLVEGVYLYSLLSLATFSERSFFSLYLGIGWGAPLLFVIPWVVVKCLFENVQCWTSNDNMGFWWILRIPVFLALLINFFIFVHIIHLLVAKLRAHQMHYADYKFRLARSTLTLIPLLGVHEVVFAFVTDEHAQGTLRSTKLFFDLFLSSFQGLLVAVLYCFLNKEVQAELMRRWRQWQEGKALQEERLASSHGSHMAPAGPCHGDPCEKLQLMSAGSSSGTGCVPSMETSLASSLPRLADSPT
Sequence of Glucagon receptor (Rattus norvegicus, UniProt P30082) (P30082 whole entry): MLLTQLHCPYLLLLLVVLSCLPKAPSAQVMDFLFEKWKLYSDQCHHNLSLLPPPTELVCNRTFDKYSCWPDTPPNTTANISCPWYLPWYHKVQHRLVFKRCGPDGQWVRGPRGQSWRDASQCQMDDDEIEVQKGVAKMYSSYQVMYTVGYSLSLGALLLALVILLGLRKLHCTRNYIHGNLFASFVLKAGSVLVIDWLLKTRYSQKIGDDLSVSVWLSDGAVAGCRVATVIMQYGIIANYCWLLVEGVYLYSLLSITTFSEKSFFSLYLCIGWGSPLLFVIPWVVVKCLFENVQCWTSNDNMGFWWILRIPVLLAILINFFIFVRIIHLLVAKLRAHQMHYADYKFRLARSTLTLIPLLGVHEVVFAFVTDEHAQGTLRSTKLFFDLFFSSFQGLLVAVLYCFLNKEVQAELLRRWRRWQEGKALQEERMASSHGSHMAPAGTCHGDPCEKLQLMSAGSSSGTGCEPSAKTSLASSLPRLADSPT

With O=C(O)CCNC(=O)c1ccc(CN(c2ccc(Cl)cc2)c2nc(-c3ccc(C(F)(F)F)cc3)cs2)cc1 the IC50 [1] was 649 nM, the clearance [2] was 5 mL/min/kg and the Cmax [3] was 216 ng/mL. The Tmax [4] was 1.75 h, the bioavailability [5] was 16% and the inhibition [6] was “inactive”. It also gave an IC50 [7] of 943 nM, a half-life [8] of 1.33 h and a half-life [9] of 2.25 h. For the same compound, the bioavailability [10] was 13%, the Tmax [11] was 1.5 h and the IC50 [12] was 2700 nM. It also gave an IC50 [13] of 53 nM, a clearance [14] of 4.66 mL/min/kg and a Cmax [15] of 120 ng/mL. For the same compound, the IC50 [16] was 410 nM, the fold change (FC) [17] was 5 and the IC50 [18] was 4000 nM. For the same compound, the IC50 [19] was 68 nM, the IC50 [20] was 1400 nM and the IC50 [21] was 372 nM. The IC50 [22] was 51 nM, the fold change (FC) [23] was over 50 and the IC50 [24] was 76 nM.

O=C(O)CCNC(=O)c1ccc(CN(c2ccc3c(c2)CCCC3)c2nc(-c3ccc(C(F)(F)F)cc3)cs2)cc1 showed an IC50 [1] of 564 nM, a Cmax [25] of 615 ng/mL and a bioavailability [10] of 27%. The IC50 [13] was 48 nM, the clearance [26] was 7 mL/min/kg and the IC50 [16] was 390 nM. It also gave a fold change (FC) [17] of 5, a Tmax [27] of 1.5 h and a half-life [28] of 1.23 h. For the same compound, the IC50 [22] was 3 nM, the fold change (FC) [23] was over 50 and the IC50 [24] was 77 nM.

With O=C(O)CCNC(=O)c1ccc(CN(c2ccc(Cl)cc2)c2nc(-c3ccc(OC(F)(F)F)cc3)cs2)cc1 the IC50 [1] was 869 nM, the clearance [29] was 6 mL/min/kg and the Tmax [4] was 1.5 h. The bioavailability [30] was 16%, the bioavailability [5] was 71% and the inhibition [6] was “inactive”. It also gave an IC50 [7] of 1200 nM, a half-life [8] of 1.1 h and an IC50 [12] of 2800 nM. It also gave an IC50 [13] of 53 nM, a half-life [31] of 1.52 h and a clearance [14] of 4.64 mL/min/kg. It also gave a Cmax [15] of 554 ng/mL, a Tmax [32] of 1 h and an IC50 [16] of 460 nM. For the same compound, the fold change (FC) [17] was 5, the IC50 [18] was 5700 nM and the IC50 [19] was 78 nM. For the same compound, the IC50 [20] was 1700 nM, the IC50 [21] was 418 nM and the Cmax [33] was 521 ng/mL. The IC50 [22] was 60 nM, the fold change (FC) [23] was over 50 and the IC50 [24] was 82 nM.
